system: not listed separately; test: Cytotoxicity against human MT4 cells assessed as reduction in cell proliferation after 96 hrs by MTT assay; format: cell-based; details: not given
Method in brief: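 MT-4 cells in exponential growth seeded at 1 × 10^5 cells/mL in RPMI-1640 with 10% FBS and penicillin/streptomycin. Cultured with serial compound dilutions at 37 °C, 5% CO2. MTT viability after 96 h. CC50 by linear regression against untreated controls. Mean of three independent determinations.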

| SMILES | CC50 at 96 h |
| --- | --- |
| Cn1c(=O)c(-c2cccs2)nc2c(Cl)c3ncccc3cc21 | > 100 µM |
| Cn1c(=O)c(Cc2ccccc2)nc2c(Cl)c3ncccc3cc21 | > 100 µM |
| O=c1c(-c2ccccc2)nc2c(Cl)c3ncccc3cc2n1Cc1ccc([N+](=O)[O-])cc1 | > 100 µM |
| O=c1c(-c2cccs2)nc2cc3cccnc3c(Cl)c2n1C1CCCCC1 | > 100 µM |
| COc1nc2cc3cccnc3c(Cl)c2nc1Cc1ccccc1 | > 100 µM |

system: Human immunodeficiency virus 1; test: Antiviral activity against HIV-1 3B infected in human MT4 cells assessed as protection against virus-induced cytopathic effect after 4 days by MTT assay; format: functional, organism-based; details: Human immunodeficiency virus 1, 3B, MT4, 96 h
Method in brief: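 MT-4 cells (1 × 10^4/well in RPMI) with or without serial compound dilutions, infected with HIV-1 at 100 CCID50 (m.o.i. 0.01). After 4 days at 37 °C, protection from cytopathogenicity read by MTT. EC50 by linear regression versus untreated controls; mean of three independent determinations.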

| SMILES | EC50 |
| --- | --- |
| Cn1c(=O)c(-c2cccs2)nc2c(Cl)c3ncccc3cc21 | > 100 µM |
| Cn1c(=O)c(Cc2ccccc2)nc2c(Cl)c3ncccc3cc21 | > 100 µM |
| O=c1c(-c2ccccc2)nc2c(Cl)c3ncccc3cc2n1Cc1ccc([N+](=O)[O-])cc1 | > 100 µM |
| O=c1c(-c2cccs2)nc2cc3cccnc3c(Cl)c2n1C1CCCCC1 | > 100 µM |
| COc1nc2cc3cccnc3c(Cl)c2nc1Cc1ccccc1 | > 100 µM |

system: not listed separately; test: Cytotoxicity against MDBK cells assessed as reduction in cell viability after 72 hrs by MTT assay; format: cell-based, Bos taurus; details: cattle
Method in brief: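 MDBK cells seeded at 6 × 10^5 cells/mL in MEM-E with L-glutamine, 1 mM sodium pyruvate, kanamycin and 10% horse serum. Mock-infected cultures held with serial compound dilutions at 37 °C, 5% CO2. MTT viability read after 72 h. 50% cytotoxic concentration from linear regression as % of untreated controls. Three independent determinations.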

| SMILES | CC50 at 72 h |
| --- | --- |
| Cn1c(=O)c(-c2cccs2)nc2c(Cl)c3ncccc3cc21 | > 100 µM |
| Cn1c(=O)c(Cc2ccccc2)nc2c(Cl)c3ncccc3cc21 | > 100 µM |
| O=c1c(-c2ccccc2)nc2c(Cl)c3ncccc3cc2n1Cc1ccc([N+](=O)[O-])cc1 | > 100 µM |
| O=c1c(-c2cccs2)nc2cc3cccnc3c(Cl)c2n1C1CCCCC1 | > 100 µM |
| COc1nc2cc3cccnc3c(Cl)c2nc1Cc1ccccc1 | > 100 µM |

system: Bovine viral diarrhea virus 1; test: Antiviral activity against BVDV NADL ATCC VR-534 infected in MDBK cells assessed as protection against virus-induced cytopathic effect after 3 or 4 days by MTT assay; format: functional, organism-based; details: Bovine viral diarrhea virus isolates and strains, NADL ATCC VR-534, MDBK
Method in brief: (§1)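 BHK-21 (YFV, Reo-1) or MDBK (BVDV) cells seeded at 5 × 10^4 or 3 × 10^4 cells/well and grown overnight to confluence. Monolayers infected at m.o.i. 0.01 in maintenance medium (MEM-Earle, 0.5% inactivated FBS). Serial compound dilutions added 2 h after infection; 37 °C for 3-4 days. Viability read by MTT. EC50 by linear regression versus untreated controls; mean of three determinations.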

| SMILES | EC50 |
| --- | --- |
| Cn1c(=O)c(-c2cccs2)nc2c(Cl)c3ncccc3cc21 | 2 µM |
| Cn1c(=O)c(Cc2ccccc2)nc2c(Cl)c3ncccc3cc21 | 10 µM |
| O=c1c(-c2ccccc2)nc2c(Cl)c3ncccc3cc2n1Cc1ccc([N+](=O)[O-])cc1 | > 100 µM |
| O=c1c(-c2cccs2)nc2cc3cccnc3c(Cl)c2n1C1CCCCC1 | 15 µM |
| COc1nc2cc3cccnc3c(Cl)c2nc1Cc1ccccc1 | 6 µM |

system: not listed separately; test: Cytotoxicity against BHK21 cells assessed as reduction in cell viability after 72 hrs by MTT assay; format: cell-based, Mesocricetus auratus, BHK-21; details: hamster
Method in brief: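 BHK cells seeded at 1 × 10^6 cells/mL in MEM-E with L-glutamine, 1 mM sodium pyruvate, kanamycin and 10% FBS. Mock-infected cells exposed to serial dilutions of compound at 37 °C, 5% CO2, run in parallel with the antiviral assays. Viability by MTT at 72 h. CC50 by linear regression vs untreated controls. Mean of three independent determinations.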

| SMILES | CC50 at 72 h |
| --- | --- |
| Cn1c(=O)c(-c2cccs2)nc2c(Cl)c3ncccc3cc21 | > 100 µM |
| Cn1c(=O)c(Cc2ccccc2)nc2c(Cl)c3ncccc3cc21 | > 100 µM |
| O=c1c(-c2ccccc2)nc2c(Cl)c3ncccc3cc2n1Cc1ccc([N+](=O)[O-])cc1 | > 100 µM |
| O=c1c(-c2cccs2)nc2cc3cccnc3c(Cl)c2n1C1CCCCC1 | > 100 µM |
| COc1nc2cc3cccnc3c(Cl)c2nc1Cc1ccccc1 | > 100 µM |

system: Yellow fever virus; test: Antiviral activity against YFV 17-D vaccine (Stamaril Pasteur J07B01) infected in BHK21 cells assessed as protection against virus-induced cytopathic effect after 3 or 4 days by MTT assay; format: functional, organism-based; details: BHK-21; method in brief: as §1

| SMILES | EC50 |
| --- | --- |
| Cn1c(=O)c(-c2cccs2)nc2c(Cl)c3ncccc3cc21 | > 100 µM |
| Cn1c(=O)c(Cc2ccccc2)nc2c(Cl)c3ncccc3cc21 | > 100 µM |
| O=c1c(-c2ccccc2)nc2c(Cl)c3ncccc3cc2n1Cc1ccc([N+](=O)[O-])cc1 | > 100 µM |
| O=c1c(-c2cccs2)nc2cc3cccnc3c(Cl)c2n1C1CCCCC1 | > 100 µM |
| COc1nc2cc3cccnc3c(Cl)c2nc1Cc1ccccc1 | > 100 µM |

system: Mammalian orthoreovirus 1; test: Antiviral activity against Reovirus 1 ATCC VR- 214 infected in BHK21 cells assessed as protection against virus-induced cytopathic effect after 3 or 4 days by MTT assay; format: functional, cell-based; details: Mammalian orthoreovirus 1, ATCC VR- 214, BHK-21; method in brief: as §1

| SMILES | EC50 |
| --- | --- |
| Cn1c(=O)c(-c2cccs2)nc2c(Cl)c3ncccc3cc21 | > 100 µM |
| Cn1c(=O)c(Cc2ccccc2)nc2c(Cl)c3ncccc3cc21 | > 100 µM |
| O=c1c(-c2ccccc2)nc2c(Cl)c3ncccc3cc2n1Cc1ccc([N+](=O)[O-])cc1 | > 100 µM |
| O=c1c(-c2cccs2)nc2cc3cccnc3c(Cl)c2n1C1CCCCC1 | > 100 µM |
| COc1nc2cc3cccnc3c(Cl)c2nc1Cc1ccccc1 | > 100 µM |

system: not listed separately; test: Cytotoxicity against african green monkey Vero 76 cells assessed as reduction in cell viability after 48 to 96 hrs by MTT assay; format: cell-based; details: chlorocebus sabaeus
Method in brief: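 Vero-76 cells plated at 4 × 10^5 cells/mL in D-MEM with L-glutamine, kanamycin and 10% FBS. Incubated with serial dilutions of test compounds at 37 °C, 5% CO2 for 48-96 h. Viability by MTT. CC50 by linear regression relative to untreated cells. Mean of three independent runs.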

| SMILES | CC50 |
| --- | --- |
| Cn1c(=O)c(-c2cccs2)nc2c(Cl)c3ncccc3cc21 | > 100 µM |
| Cn1c(=O)c(Cc2ccccc2)nc2c(Cl)c3ncccc3cc21 | > 100 µM |
| O=c1c(-c2ccccc2)nc2c(Cl)c3ncccc3cc2n1Cc1ccc([N+](=O)[O-])cc1 | > 100 µM |
| O=c1c(-c2cccs2)nc2cc3cccnc3c(Cl)c2n1C1CCCCC1 | > 100 µM |
| COc1nc2cc3cccnc3c(Cl)c2nc1Cc1ccccc1 | > 100 µM |

system: Coxsackievirus B5; test: Antiviral activity against CVB-5 virus Faulkner ATCC VR-185 infected in african green monkey Vero-76 cells after 3 days by plaque reduction assay; format: functional, organism-based; details: Enterovirus B, Faulkner ATCC VR-185, Vero 76, 72 h

| SMILES | EC50 |
| --- | --- |
| Cn1c(=O)c(-c2cccs2)nc2c(Cl)c3ncccc3cc21 | > 100 µM |
| Cn1c(=O)c(Cc2ccccc2)nc2c(Cl)c3ncccc3cc21 | > 100 µM |
| O=c1c(-c2ccccc2)nc2c(Cl)c3ncccc3cc2n1Cc1ccc([N+](=O)[O-])cc1 | > 100 µM |
| O=c1c(-c2cccs2)nc2cc3cccnc3c(Cl)c2n1C1CCCCC1 | > 100 µM |
| COc1nc2cc3cccnc3c(Cl)c2nc1Cc1ccccc1 | > 100 µM |

system: Human poliovirus 1 strain Sabin; test: Antiviral activity against Human poliovirus 1 strain Sabin 1 virus infected in african green monkey Vero-76 cells after 2 days by plaque reduction assay; format: functional, organism-based; details: Enterovirus C, 1, Vero 76, 48 h

| SMILES | EC50 |
| --- | --- |
| Cn1c(=O)c(-c2cccs2)nc2c(Cl)c3ncccc3cc21 | > 100 µM |
| Cn1c(=O)c(Cc2ccccc2)nc2c(Cl)c3ncccc3cc21 | > 100 µM |
| O=c1c(-c2ccccc2)nc2c(Cl)c3ncccc3cc2n1Cc1ccc([N+](=O)[O-])cc1 | > 100 µM |
| O=c1c(-c2cccs2)nc2cc3cccnc3c(Cl)c2n1C1CCCCC1 | > 100 µM |
| COc1nc2cc3cccnc3c(Cl)c2nc1Cc1ccccc1 | > 100 µM |

system: Respiratory syncytial virus; test: Antiviral activity against RSVA2 ATCC VR-1540 infected in african green monkey Vero-76 cells after 5 days by plaque reduction assay; format: functional, organism-based; details: human respiratory syncytial virus, A2 ATCC VR-1540, Vero 76, 120 h

| SMILES | EC50 |
| --- | --- |
| Cn1c(=O)c(-c2cccs2)nc2c(Cl)c3ncccc3cc21 | > 100 µM |
| Cn1c(=O)c(Cc2ccccc2)nc2c(Cl)c3ncccc3cc21 | > 100 µM |
| O=c1c(-c2ccccc2)nc2c(Cl)c3ncccc3cc2n1Cc1ccc([N+](=O)[O-])cc1 | > 100 µM |
| O=c1c(-c2cccs2)nc2cc3cccnc3c(Cl)c2n1C1CCCCC1 | > 100 µM |
| COc1nc2cc3cccnc3c(Cl)c2nc1Cc1ccccc1 | > 100 µM |

system: Vesicular stomatitis virus; test: Antiviral activity against VSV Indiana ATCC VR-158 infected in african green monkey Vero-76 cells after 2 days by plaque reduction assay; format: functional, organism-based; details: Indiana ATCC VR-158, Vero 76, 48 h

| SMILES | EC50 |
| --- | --- |
| Cn1c(=O)c(-c2cccs2)nc2c(Cl)c3ncccc3cc21 | > 100 µM |
| Cn1c(=O)c(Cc2ccccc2)nc2c(Cl)c3ncccc3cc21 | > 100 µM |
| O=c1c(-c2ccccc2)nc2c(Cl)c3ncccc3cc2n1Cc1ccc([N+](=O)[O-])cc1 | > 100 µM |
| O=c1c(-c2cccs2)nc2cc3cccnc3c(Cl)c2n1C1CCCCC1 | > 100 µM |
| COc1nc2cc3cccnc3c(Cl)c2nc1Cc1ccccc1 | > 100 µM |

system: Vaccinia virus; test: Antiviral activity against VV Elstree ATCC VR-1549 infected in african green monkey Vero-76 cells after 3 days by plaque reduction assay; format: functional, organism-based; details: Orthopoxvirus vaccinia, Elstree ATCC VR-1549, Vero 76, 72 h

| SMILES | EC50 |
| --- | --- |
| Cn1c(=O)c(-c2cccs2)nc2c(Cl)c3ncccc3cc21 | > 100 µM |
| Cn1c(=O)c(Cc2ccccc2)nc2c(Cl)c3ncccc3cc21 | > 100 µM |
| O=c1c(-c2ccccc2)nc2c(Cl)c3ncccc3cc2n1Cc1ccc([N+](=O)[O-])cc1 | > 100 µM |
| O=c1c(-c2cccs2)nc2cc3cccnc3c(Cl)c2n1C1CCCCC1 | > 100 µM |
| COc1nc2cc3cccnc3c(Cl)c2nc1Cc1ccccc1 | > 100 µM |

system: Human alphaherpesvirus 1; test: Antiviral activity against HSV-1 KOS ATCC VR- 1493 infected in african green monkey Vero-76 cells after 3 days by plaque reduction assay; format: functional, organism-based; details: Human alphaherpesvirus 1, KOS ATCC VR1493, Vero 76, 72 h

| SMILES | EC50 |
| --- | --- |
| Cn1c(=O)c(-c2cccs2)nc2c(Cl)c3ncccc3cc21 | > 100 µM |
| Cn1c(=O)c(Cc2ccccc2)nc2c(Cl)c3ncccc3cc21 | > 100 µM |
| O=c1c(-c2ccccc2)nc2c(Cl)c3ncccc3cc2n1Cc1ccc([N+](=O)[O-])cc1 | > 100 µM |
| O=c1c(-c2cccs2)nc2cc3cccnc3c(Cl)c2n1C1CCCCC1 | > 100 µM |
| COc1nc2cc3cccnc3c(Cl)c2nc1Cc1ccccc1 | > 100 µM |

Reference: ChEMBL document CHEMBL3734708, “Synthesis, cytotoxicity and antiviral evaluation of new series of imidazo[4,5-g]quinoline and pyrido[2,3-g]quinoxalinone derivatives” (Eur J Med Chem, 2015)
